Active and inactive are the calls of the source. The calls are words filed in the database; no cut-off is given here.
Assays:
Progesterone receptor = biological target: T1, Progesterone receptor (Homo sapiens, UniProt P06401); assay: Displacement of [3H]-methyltrienolone from human progesterone receptor expressed in HEK293 cells; assay type: cell-based
T1 sequence (P06401 whole entry): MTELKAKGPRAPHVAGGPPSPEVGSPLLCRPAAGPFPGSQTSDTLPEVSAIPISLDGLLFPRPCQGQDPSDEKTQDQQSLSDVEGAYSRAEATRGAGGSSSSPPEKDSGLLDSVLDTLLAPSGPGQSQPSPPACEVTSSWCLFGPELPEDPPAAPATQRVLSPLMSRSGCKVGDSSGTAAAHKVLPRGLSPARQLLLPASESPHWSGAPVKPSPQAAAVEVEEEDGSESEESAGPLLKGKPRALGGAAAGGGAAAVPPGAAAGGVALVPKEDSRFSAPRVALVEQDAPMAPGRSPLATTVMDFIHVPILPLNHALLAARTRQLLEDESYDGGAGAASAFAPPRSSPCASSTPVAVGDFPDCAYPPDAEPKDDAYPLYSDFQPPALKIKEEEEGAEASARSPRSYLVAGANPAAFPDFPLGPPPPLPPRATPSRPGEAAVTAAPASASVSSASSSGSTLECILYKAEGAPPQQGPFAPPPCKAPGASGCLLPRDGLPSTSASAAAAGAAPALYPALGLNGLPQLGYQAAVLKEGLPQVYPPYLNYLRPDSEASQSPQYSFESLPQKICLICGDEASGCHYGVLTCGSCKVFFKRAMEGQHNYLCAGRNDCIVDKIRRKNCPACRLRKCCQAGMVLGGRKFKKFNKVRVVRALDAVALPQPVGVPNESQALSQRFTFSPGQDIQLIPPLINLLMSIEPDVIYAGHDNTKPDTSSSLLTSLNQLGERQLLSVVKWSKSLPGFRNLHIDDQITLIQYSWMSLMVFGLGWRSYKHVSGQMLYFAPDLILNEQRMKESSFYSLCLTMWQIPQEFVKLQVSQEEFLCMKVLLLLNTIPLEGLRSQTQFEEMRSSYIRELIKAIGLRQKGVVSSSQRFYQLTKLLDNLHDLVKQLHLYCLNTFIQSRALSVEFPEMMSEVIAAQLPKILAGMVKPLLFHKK
Summary of the method: (§1)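 Competition binding used lysates of HEK293 cells overexpressing the human receptor. The tracer was ³H-aldosterone for MR and ³H-methyltrienolone for PR. Competitor was tested from 0.01 nM to 10 μM. IC50 was converted to Ki by Cheng–Prusoff. Values are means of at least three experiments, each run in triplicate.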

Glucocorticoid receptor = biological target: T2, Glucocorticoid receptor (Homo sapiens, UniProt P04150); assay: Displacement of [3H]-dexamethasone from human glucocorticoid receptor expressed in HEK293 cells; assay type: cell-based
T2 sequence (P04150 whole entry): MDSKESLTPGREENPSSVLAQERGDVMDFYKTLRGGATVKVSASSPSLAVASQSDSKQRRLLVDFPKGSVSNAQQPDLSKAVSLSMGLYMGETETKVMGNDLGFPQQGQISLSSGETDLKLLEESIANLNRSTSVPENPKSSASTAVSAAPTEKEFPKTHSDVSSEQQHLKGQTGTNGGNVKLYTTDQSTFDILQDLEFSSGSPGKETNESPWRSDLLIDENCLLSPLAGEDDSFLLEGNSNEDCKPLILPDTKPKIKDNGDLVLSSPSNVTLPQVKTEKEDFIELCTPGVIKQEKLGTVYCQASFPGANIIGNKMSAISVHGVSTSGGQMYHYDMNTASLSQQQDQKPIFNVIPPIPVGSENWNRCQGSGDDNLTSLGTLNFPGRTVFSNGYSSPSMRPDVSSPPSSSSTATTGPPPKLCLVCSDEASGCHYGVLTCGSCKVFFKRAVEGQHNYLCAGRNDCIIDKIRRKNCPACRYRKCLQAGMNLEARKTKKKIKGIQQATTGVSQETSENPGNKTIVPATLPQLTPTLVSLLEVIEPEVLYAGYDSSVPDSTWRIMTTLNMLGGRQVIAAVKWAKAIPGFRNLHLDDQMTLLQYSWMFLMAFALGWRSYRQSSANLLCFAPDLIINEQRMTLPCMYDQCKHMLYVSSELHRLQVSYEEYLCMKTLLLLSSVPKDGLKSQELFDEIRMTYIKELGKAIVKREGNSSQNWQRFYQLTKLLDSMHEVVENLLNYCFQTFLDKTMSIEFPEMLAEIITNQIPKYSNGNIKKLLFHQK

Rattus norvegicus [1] = assay: Antiinflammatory activity in po dosed Sprague-Dawley rat assessed as inhibition of carrageenan-induced IL-1beta secretion incubated for 2 hrs prior to carrageenan challenge measured after 5 hrs by ELISA; assay type: functional
Summary of the method: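 Male Sprague-Dawley rats (n = 5/group) were dosed at t = 0, and carrageenan was injected into the rear footpad at 2 h. At 5 h the animals were euthanised and the hindpaws weighed to measure edema. Paw exudate was assayed for IL-1β by ELISA.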

[2] = Antiinflammatory activity in human CCD-39SK cells assessed as inhibition of IL-1beta-induced IL-6 production incubated for 60 mins prior to IL-1beta induction measured after 24 hrs; assay type: functional, cell-based
Summary of the method: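 CCD-39SK fibroblasts (20 000/well) were grown in MEM with 2% charcoal/dextran-treated FBS. Cells were pretreated with compound for 60 min, then stimulated with rhIL-1β (1 ng/mL final) for 24 h at 37 °C. IL-6 in clarified supernatant was measured. […] Ten-point half-log dilutions were used, each in triplicate.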

[3] = biological target: T3, Glucocorticoid receptor (Homo sapiens) (UniProt P04150); assay: Transactivation of human glucocorticoid receptor expressed in HEK293 cells at 10 uM after 24 hrs by luciferase reporter gene assay relative to control; assay type: cell-based
T3 sequence (whole entry): T2 sequence (P04150 whole entry)
Summary of the method: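 HEK293 cells were transfected in DMEM with 5% charcoal-stripped FBS, using a CMV-hGR plasmid and a luciferase reporter driven by 2×GRE plus the TK promoter. After overnight incubation, cells were replated and exposed to compound for 24 h, then lysed for luciferase readout.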

[4] = biological target: T4, Mineralocorticoid receptor (Homo sapiens, UniProt P08235); assay: Displacement of [3H]-aldosterone from human mineralocorticoid receptor expressed in HEK293 cells; assay type: cell-based; summary of the method: as §1
T4 sequence (P08235 whole entry): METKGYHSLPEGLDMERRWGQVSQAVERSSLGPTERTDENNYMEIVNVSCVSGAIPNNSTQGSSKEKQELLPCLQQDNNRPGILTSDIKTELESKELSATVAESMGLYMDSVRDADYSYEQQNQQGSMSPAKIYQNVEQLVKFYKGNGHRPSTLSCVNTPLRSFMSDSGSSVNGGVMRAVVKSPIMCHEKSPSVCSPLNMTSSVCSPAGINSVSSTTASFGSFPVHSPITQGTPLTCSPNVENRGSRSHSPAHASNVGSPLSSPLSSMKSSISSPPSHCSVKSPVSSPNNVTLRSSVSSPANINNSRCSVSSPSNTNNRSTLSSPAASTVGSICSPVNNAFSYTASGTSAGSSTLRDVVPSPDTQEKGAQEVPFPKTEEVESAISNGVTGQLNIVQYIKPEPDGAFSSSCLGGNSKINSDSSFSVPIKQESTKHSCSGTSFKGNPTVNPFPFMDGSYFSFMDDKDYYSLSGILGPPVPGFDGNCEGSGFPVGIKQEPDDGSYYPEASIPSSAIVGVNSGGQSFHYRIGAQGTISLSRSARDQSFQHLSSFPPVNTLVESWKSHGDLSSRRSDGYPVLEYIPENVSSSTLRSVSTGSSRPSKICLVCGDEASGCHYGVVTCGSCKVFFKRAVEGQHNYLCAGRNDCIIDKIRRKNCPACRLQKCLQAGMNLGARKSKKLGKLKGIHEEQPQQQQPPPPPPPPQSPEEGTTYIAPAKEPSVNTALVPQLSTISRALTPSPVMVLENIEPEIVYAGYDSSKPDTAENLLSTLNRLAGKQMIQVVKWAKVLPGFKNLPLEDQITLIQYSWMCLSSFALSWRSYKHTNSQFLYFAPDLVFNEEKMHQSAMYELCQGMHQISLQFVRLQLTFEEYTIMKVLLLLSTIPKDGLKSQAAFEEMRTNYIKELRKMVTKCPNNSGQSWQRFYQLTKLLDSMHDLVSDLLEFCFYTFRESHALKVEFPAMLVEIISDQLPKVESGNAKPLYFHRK

Rattus norvegicus [5] = assay: Antiinflammatory activity in po dosed Sprague-Dawley rat assessed as inhibition of carrageenan-induced paw edema incubated for 2 hrs prior to carrageenan challenge measured after 5 hrs […]; assay type: functional
[6] = Antiinflammatory activity in PMA-differentiated human U937 cells assessed as inhibition of LPS-induced TNFalpha production incubated for 60 mins prior to LPS challenge measured after 24 hrs; assay type: functional, cell-based; details: U-937
Summary of the method: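 U-937 cells (100 000/well) were differentiated with 20 nM PMA overnight at 37 °C, then refed with PMA-free medium. Cells were pretreated with compound for 60 min, then stimulated with LPS (stock 400 ng/mL) for 24 h at 37 °C. Secreted TNFα was measured by EIA/RIA. Ten-point half-log dilutions were used, each concentration in triplicate.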

Rattus norvegicus [7] = assay: Antiinflammatory activity in Lewis rat collagen-induced arthritis model assessed as reduction in ankle diameter at 10 mg/kg, po administered for 15 days measured during compound dosing; assay type: functional, organism-based; parameters: dose 10 mg/kg
Summary of the method: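 Female Lewis rats received collagen injected at the tail base, and disease developed over 14 d. Responding rats (groups of n = 10) were then dosed orally once daily for the next 15 d. Ankle/paw diameter was measured throughout the live phase and summarised as AUC. Hindpaw histology was scored blind from 0 (normal) to 5 (vehicle-level). Statistics used Student's t test vs vehicle, p < 0.01.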

## C[C@@H]1C[C@H]2[C@@H]3CCC4=CC(=O)C=C[C@]4(C)[C@@]3(F)[C@@H](O)C[C@]2(C)[C@@]1(O)C(=O)CO [DEXAMETHASONE]
Progesterone receptor
  Ki: 561 nM

## CNS(=O)(=O)c1cccc(C=C2c3ccccc3CCc3ccccc32)c1
Glucocorticoid receptor
  Ki: > 100 nM

## CS(=O)(=O)Nc1ccccc1C=C1c2ccccc2CCc2ccccc21
Glucocorticoid receptor
  Ki: > 100 nM

## Nc1cccc(C=C2c3ccccc3CCc3ccccc32)c1
Glucocorticoid receptor
  Ki: > 100 nM

## CS(=O)(=O)Nc1ccc(C=C2c3ccccc3CCc3ccccc32)cc1
Glucocorticoid receptor
  Ki: > 100 nM

## C(=C1c2ccccc2CCc2ccccc21)c1ccccc1
Glucocorticoid receptor
  Ki: > 100 nM

## CCOc1cccc2c1/C(=C(/CC)c1cccc(N(CC)S(C)(=O)=O)c1)c1ccccc1OC2
Glucocorticoid receptor
  Ki: > 100 nM

## C[C@]12C=CC(=O)C=C1CC[C@@H]1[C@@H]2[C@@H](O)C[C@@]2(C)[C@H]1CC[C@]2(O)C(=O)CO [PREDNISOLONE]
Rattus norvegicus [1]
  ED50: 0.31 mg/kg
[2]
  IC50: 7.26 nM
[3]
  Efficacy: 114%
[4]
  Ki: 0.29 nM
Rattus norvegicus [5]
  ED50: 7.6 mg/kg
[6]
  IC50: 8.2 nM
Rattus norvegicus [7]
  Activity: Active
